Experimental data taken from ChEMBL document CHEMBL2434917, “Synthesis and anticancer activity of some novel 2-phenazinamine derivatives” (Eur J Med Chem, 2013).

Assays:
HEK-293T = assay: Cytotoxicity against human 293T cells after 48 hrs by MTT assay; type: cell-based
In short: (§1)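 Cells were kept in RPMI-1640 with 10% FBS, streptomycin and penicillin at 37 °C under 5% CO2. They were seeded at 5000/well and left 24 h, then exposed 48 h to compound (DMSO stock diluted in medium, DMSO ≤0.2%) at final 0.16, 0.63, 2.5, 10, 40 and 160 μM. MTT was added (10% v/v of 5 mg/ml) for 4 h, formazan was dissolved in DMSO and A490 read. IC50 came from the viability-versus-dose plot against control, with three repeats.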

HCT-116 = assay: Cytotoxicity against human HCT116 cells after 48 hrs by MTT assay; type: functional, cell-based; conditions: HCT-116, 48 h; in short: as §1
MCF7 [1] = assay: Cytotoxicity against human MCF7 cells after 48 hrs by MTT assay; type: functional, cell-based; conditions: MCF7, 48 h; in short: as §1
MGC-803 = assay: Cytotoxicity against human MGC803 cells after 48 hrs by MTT assay; type: functional, cell-based; conditions: MGC-803, 48 h; in short: as §1
K562 [2] = assay: Cytotoxicity against human K562 cells after 48 hrs by MTT assay; type: functional, cell-based; conditions: K562, 48 h; in short: as §1
HepG2 [3] = assay: Cytotoxicity against human HepG2 cells after 48 hrs by MTT assay; type: functional, cell-based; conditions: HepG2, 48 h; in short: as §1
HepG2 [4] = assay: Ratio of cisplatin IC50 to compound IC50 for human HepG2 cells; type: functional
MCF7 [5] = assay: Ratio of cisplatin IC50 to compound IC50 for human MCF7 cells; type: functional
HepG2 [6] = assay: Induction apoptosis in human HepG2 cells assessed as apoptotic cells level at 50 uM after 24 hrs using Annexin V-FITC and propidium iodide staining by flow cytometry analysis (reference value: 8.3%); type: functional
HepG2 [7] = assay: Induction apoptosis in human HepG2 cells assessed as late apoptosis or necrosis cells level at 50 uM after 24 hrs using Annexin V-FITC and propidium iodide staining by flow cytometry analysis (reference value: 5.7%); type: functional
K562 [8] = assay: Ratio of cisplatin IC50 to compound IC50 for human K562 cells; type: functional

SMILES	IC50 (HEK-293T)	IC50 (HCT-116)	IC50 (MCF7 [1])	IC50 (MGC-803)	IC50 (K562 [2])	IC50 (HepG2 [3])	Ratio IC50 (HepG2 [4])	Ratio IC50 (MCF7 [5])	Activity (HepG2 [6])	Activity (HepG2 [7])	Ratio IC50 (K562 [8])
CCC(=O)Nc1ccc2nc3ccccc3nc2c1	> 160 µM	18.9 µM	40.7 µM	63.9 µM	57.7 µM	> 160 µM					
CCOC(=O)Nc1ccc2nc3ccccc3nc2c1	> 160 µM	> 160 µM	46.1 µM	> 160 µM	> 160 µM	15.2 µM	1.2				
O=C(Cc1cccs1)Nc1ccc2nc3ccccc3nc2c1	> 160 µM	95.6 µM	> 160 µM			> 160 µM					
Cc1ccccc1C(=O)Nc1ccc2nc3ccccc3nc2c1	> 160 µM	> 160 µM	11.6 µM	27.2 µM	> 160 µM	> 160 µM		2.4			
O=C(Nc1ccc2nc3ccccc3nc2c1)c1cccs1	> 160 µM	68.1 µM	> 160 µM	> 160 µM	> 160 µM	> 160 µM					
O=C(Nc1ccc2nc3ccccc3nc2c1)c1cccc(Cl)c1	> 160 µM	> 160 µM	> 160 µM	> 160 µM	> 160 µM	> 160 µM					
O=C(Nc1ccc2nc3ccccc3nc2c1)c1cccc2ccccc12	> 160 µM	131 µM	30.1 µM	87.9 µM	61.2 µM	44.2 µM					
O=C(Nc1ccc2nc3ccccc3nc2c1)c1ccccc1Cl	> 160 µM	91.9 µM	> 160 µM	> 160 µM	33.4 µM	16.5 µM	1.1		36.1%	20.5%	1.7
CC(=O)Nc1ccc2nc3ccccc3nc2c1	> 160 µM	> 160 µM	82.6 µM	93.1 µM	49.2 µM	> 160 µM					1.1
O=C(CCC1CCCC1)Nc1ccc2nc3ccccc3nc2c1	> 160 µM	> 160 µM	> 160 µM	122 µM	157 µM	> 160 µM					
CCCC(=O)Nc1ccc2nc3ccccc3nc2c1	110 µM	62.3 µM	68.8 µM	43.5 µM	> 160 µM	> 160 µM					
Cc1cccc(C(=O)Nc2ccc3nc4ccccc4nc3c2)c1	56.2 µM	> 160 µM	> 160 µM	89 µM	> 160 µM	16.7 µM	1.1				
O=S(=O)(Nc1ccc2nc3ccccc3nc2c1)c1ccccc1	> 160 µM	> 160 µM	> 160 µM	> 160 µM	> 160 µM	> 160 µM					
O=C(Nc1ccc2nc3ccccc3nc2c1)c1ccccc1	> 160 µM	28.2 µM	> 160 µM	> 160 µM	> 160 µM	> 160 µM					
Cc1ccc(C(=O)Nc2ccc3nc4ccccc4nc3c2)cc1	> 160 µM	> 160 µM	> 160 µM	> 160 µM	> 160 µM	> 160 µM					
O=C(Cc1ccccc1)Nc1ccc2nc3ccccc3nc2c1	> 160 µM	> 160 µM	> 160 µM	> 160 µM	> 160 µM	> 160 µM					
COc1ccc(C(=O)Nc2ccc3nc4ccccc4nc3c2)cc1	> 160 µM	> 160 µM	> 160 µM	50.1 µM	> 160 µM	> 160 µM					
O=C(Nc1ccc2nc3ccccc3nc2c1)c1ccco1	> 160 µM	86.6 µM	28.8 µM			52.2 µM					
O=C(CCCl)Nc1ccc2nc3ccccc3nc2c1	> 160 µM	141 µM	37.6 µM	59.5 µM	74.5 µM	> 160 µM					
O=C(Nc1ccc2nc3ccccc3nc2c1)C1CCCCC1	> 160 µM	> 160 µM	137 µM	67.1 µM	78.9 µM	> 160 µM					
CN(C)C(=O)Nc1ccc2nc3ccccc3nc2c1	> 160 µM	144 µM	35.1 µM			> 160 µM					
